From ChEMBL document CHEMBL1143581, “Cationic chalcone antibiotics. Design, synthesis, and mechanism of action” (2005)
≈ marks a conversion by molar mass, not a printed value. Calls of active or inactive are those of the source. The calls are words filed in the database; no cut-off is given here.

Assays:
Enterococcus faecium [1] = assay: Minimum inhibitory concentration against Enterococcus faecium […]; type: functional
Staphylococcus aureus [2] = assay: Minimum inhibitory concentration against Staphylococcus aureus ATCC 33591 (resistant to methicillin); type: functional
Enterococcus faecium [3] = assay: Minimum inhibitory concentration against Enterococcus faecium 17501 (vancomycin-resistant clinical isolate); type: functional
Enterococcus faecium [4] = assay: Minimum inhibitory concentration against Enterococcus faecium 17501 (vancomycin-resistant clinical isolate); NA=not active; type: functional, organism-based
Enterococcus faecium [5] = assay: Minimum inhibitory concentration against Enterococcus faecium […]; NA=not active; type: functional, organism-based
Outline: (§1)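 Broth microdilution per NCCLS in Mueller-Hinton medium, run in triplicate, with an added uninoculated compound dilution series in case of precipitation. MIC read as the lowest concentration preventing visible growth; reported values are the mean of three experiments.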

Staphylococcus aureus [6] = assay: Minimum inhibitory concentration against Staphylococcus aureus ATCC 33591 (resistant to methicillin); NA=not active; type: functional, organism-based
Escherichia coli [7] = assay: Minimum inhibitory concentration against Escherichia coli ATCC 25922; type: functional; outline: as §1
Escherichia coli [8] = assay: Minimum inhibitory concentration against Escherichia coli ATCC 25922; NA=not active; type: functional, organism-based
[9] = Percent lysis of human erythrocytes after exposed to test compound was measured as hemolysis; type: functional
Staphylococcus aureus [10] = assay: Effect on bacterial membrane integrity was determined by using SYTO9 green fluorescent […]; type: functional, Bacteria
Outline: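 Incubated 15 min at 37 °C with agitation, then resuspended to OD600 ~0.4 and stained with BacLight (SYTO-9/propidium iodide) 15 min dark. Excitation 485 nm, emission 530/630 nm; green/red ratio normalized to untreated control.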

Structure (SMILES): CN(C)CCNc1cccc(C(=O)/C=C/c2ccc(Cl)cc2Cl)c1
- MIC (Enterococcus faecium [1]): 40 µM (≈ 14.5 µg/mL)
- MIC (Staphylococcus aureus [2]): 40 µM (≈ 14.5 µg/mL)
- MIC (Enterococcus faecium [3]): 40 µM (≈ 14.5 µg/mL)

Structure (SMILES): COc1ccc(C(=O)/C=C/c2cc(-c3ccccc3OC)ccc2N2CC[N+](C)(C)CC2)c(F)c1
- MIC (Staphylococcus aureus [2]): 10 µM

Structure (SMILES): C[N+](C)(C)CCOc1ccc(C(=O)/C=C/c2ccc(Cl)cc2Cl)cc1
- MIC (Staphylococcus aureus [2]): 40 µM

Structure (SMILES): COc1ccc(C(=O)/C=C/c2cc(-c3ccccc3OC)ccc2N2CCN(C(C)=O)CC2)c(F)c1
- MIC (Enterococcus faecium [4]): inactive
- MIC (Enterococcus faecium [5]): inactive
- MIC (Staphylococcus aureus [6]): inactive

Structure (SMILES): CN(C)CCNc1ccc(C(=O)/C=C/c2ccc(Cl)cc2)cc1
- MIC (Enterococcus faecium [1]): 75 µM (≈ 24.7 µg/mL)
- MIC (Staphylococcus aureus [2]): 75 µM (≈ 24.7 µg/mL)
- MIC (Enterococcus faecium [3]): 75 µM (≈ 24.7 µg/mL)

Structure (SMILES): Cc1cc(C)cc(-c2ccc(N(C)CCN(C)C)c(/C=C/C(=O)c3cccc(NCCN(C)C)c3)c2)c1
- MIC (Enterococcus faecium [1]): 10 µM (≈ 4.99 µg/mL)
- MIC (Staphylococcus aureus [2]): 10 µM (≈ 4.99 µg/mL)
- MIC (Escherichia coli [7]): 20 µM (≈ 9.97 µg/mL)
- MIC (Enterococcus faecium [3]): 10 µM (≈ 4.99 µg/mL)

Structure (SMILES): COc1ccc(C(=O)/C=C/c2cc(C(C)(C)C)ccc2OCCN(C)C)c(F)c1
- MIC (Enterococcus faecium [1]): 20 µM (≈ 7.99 µg/mL)
- MIC (Staphylococcus aureus [2]): 10 µM (≈ 4 µg/mL)
- MIC (Enterococcus faecium [3]): 20 µM (≈ 7.99 µg/mL)

Structure (SMILES): Cc1cc(C)cc(-c2ccc(OCCN(C)C)c(/C=C/C(=O)c3ccc(NCCN(C)C)cc3)c2)c1
- MIC (Enterococcus faecium [1]): 20 µM (≈ 9.71 µg/mL)
- MIC (Staphylococcus aureus [2]): 10 µM (≈ 4.86 µg/mL)
- MIC (Escherichia coli [7]): 20 µM (≈ 9.71 µg/mL)
- MIC (Enterococcus faecium [3]): 10 µM (≈ 4.86 µg/mL)

Structure (SMILES): CN(C)CCNc1ccc(C(=O)/C=C/c2ccccc2)cc1
- MIC (Staphylococcus aureus [2]): 300 µM (≈ 88.3 µg/mL)
- MIC (Enterococcus faecium [4]): inactive
- MIC (Enterococcus faecium [5]): inactive

Structure (SMILES): CN(C)CCNc1ccccc1C(=O)/C=C/c1ccc(Cl)cc1Cl
- MIC (Enterococcus faecium [1]): 75 µM (≈ 27.2 µg/mL)
- MIC (Staphylococcus aureus [2]): 40 µM (≈ 14.5 µg/mL)
- MIC (Enterococcus faecium [3]): 40 µM (≈ 14.5 µg/mL)

Structure (SMILES): CN(C)CCNc1cccc(C(=O)/C=C/c2cc(-c3ccccc3)cc(N3CCN(C)CC3)c2)c1
- MIC (Enterococcus faecium [1]): 40 µM (≈ 18.7 µg/mL)
- MIC (Staphylococcus aureus [2]): 20 µM (≈ 9.37 µg/mL)
- MIC (Escherichia coli [7]): 75 µM (≈ 35.1 µg/mL)
- MIC (Enterococcus faecium [3]): 40 µM (≈ 18.7 µg/mL)

Structure (SMILES): COc1ccc(C(=O)/C=C/c2cc(-c3cc(C)cc(C)c3)ccc2OCCN(C)C)c(F)c1
- MIC (Enterococcus faecium [1]): 5 µM (≈ 2.24 µg/mL)
- MIC (Staphylococcus aureus [2]): 5 µM (≈ 2.24 µg/mL)
- MIC (Enterococcus faecium [3]): 5 µM (≈ 2.24 µg/mL)

Structure (SMILES): CN(C)CCNc1cccc(C(=O)/C=C/c2cc(N3CCN(C)CC3)ccc2-c2ccccc2)c1
- MIC (Enterococcus faecium [1]): 75 µM (≈ 35.1 µg/mL)
- MIC (Staphylococcus aureus [2]): 75 µM (≈ 35.1 µg/mL)
- MIC (Enterococcus faecium [3]): 75 µM (≈ 35.1 µg/mL)
- MIC (Escherichia coli [8]): inactive

Structure (SMILES): Cc1cc(C)cc(-c2ccc(OCCN(C)C)c(/C=C/C(=O)c3ccc(OCCN(C)C)cc3)c2)c1
- MIC (Enterococcus faecium [1]): 20 µM (≈ 9.73 µg/mL)
- MIC (Staphylococcus aureus [2]): 10 µM (≈ 4.87 µg/mL)
- MIC (Escherichia coli [7]): 40 µM (≈ 19.5 µg/mL)
- MIC (Enterococcus faecium [3]): 10 µM (≈ 4.87 µg/mL)

Structure (SMILES): COc1ccc(C(=O)/C=C/c2cc(-c3ccccc3)ccc2OCCN(C)C)c(F)c1
- MIC (Enterococcus faecium [1]): 10 µM (≈ 4.19 µg/mL)
- MIC (Staphylococcus aureus [2]): 5 µM (≈ 2.1 µg/mL)
- MIC (Enterococcus faecium [3]): 10 µM (≈ 4.19 µg/mL)

Structure (SMILES): CN(C)CCNc1cccc(C(=O)/C=C/c2cc(-c3ccccc3)ccc2N2CCN(C)CC2)c1
- MIC (Enterococcus faecium [1]): 40 µM (≈ 18.7 µg/mL)
- MIC (Staphylococcus aureus [2]): 20 µM (≈ 9.37 µg/mL)
- MIC (Escherichia coli [7]): 20 µM (≈ 9.37 µg/mL)
- MIC (Enterococcus faecium [3]): 20 µM (≈ 9.37 µg/mL)

Structure (SMILES): COc1ccc(C(=O)/C=C/c2ccccc2OCCN(C)C)c(F)c1
- MIC (Enterococcus faecium [1]): 300 µM (≈ 103 µg/mL)
- MIC (Staphylococcus aureus [2]): 300 µM (≈ 103 µg/mL)
- MIC (Enterococcus faecium [3]): 300 µM (≈ 103 µg/mL)

Structure (SMILES): COc1ccc(C(=O)/C=C/c2cc(-c3ccccc3OC)ccc2OCCN(C)C)c(F)c1
- MIC (Enterococcus faecium [1]): 10 µM (≈ 4.5 µg/mL)
- MIC (Staphylococcus aureus [2]): 10 µM (≈ 4.5 µg/mL)
- MIC (Enterococcus faecium [3]): 10 µM (≈ 4.5 µg/mL)

Structure (SMILES): COc1ccc(C(=O)/C=C/c2cc(C)ccc2OCCN(C)C)c(F)c1
- MIC (Enterococcus faecium [1]): 150 µM (≈ 53.6 µg/mL)
- MIC (Staphylococcus aureus [2]): 75 µM (≈ 26.8 µg/mL)
- MIC (Enterococcus faecium [3]): 150 µM (≈ 53.6 µg/mL)

Structure (SMILES): COc1ccc(C(=O)/C=C/c2cc(-c3cc(C)cc(C)c3)ccc2OCCN(C)C)c(CN(C)C)c1
- Hemolysis [9]: <1%
- MIC (Enterococcus faecium [1]): 5 µM (≈ 2.43 µg/mL)
- MIC (Staphylococcus aureus [2]): 5 µM (≈ 2.43 µg/mL)
- MIC (Escherichia coli [7]): 75 µM (≈ 36.5 µg/mL)
- Membrane integrity (Staphylococcus aureus [10]): 2%
- MIC (Enterococcus faecium [3]): 5 µM (≈ 2.43 µg/mL)

Structure (SMILES): Cc1cc(C)cc(-c2ccc(OCCN(C)C)c(/C=C/C(=O)c3cccc(CN(C)C)c3)c2)c1
- MIC (Enterococcus faecium [1]): 10 µM (≈ 4.57 µg/mL)
- MIC (Staphylococcus aureus [2]): 10 µM (≈ 4.57 µg/mL)
- MIC (Escherichia coli [7]): 40 µM (≈ 18.3 µg/mL)
- MIC (Enterococcus faecium [3]): 10 µM (≈ 4.57 µg/mL)

Structure (SMILES): COc1ccc(C(=O)/C=C/c2cc(-c3ccccc3OC)ccc2N2CCCN(C)CC2)c(F)c1
- MIC (Enterococcus faecium [1]): 20 µM (≈ 9.49 µg/mL)
- MIC (Staphylococcus aureus [2]): 10 µM (≈ 4.75 µg/mL)
- MIC (Enterococcus faecium [3]): 10 µM (≈ 4.75 µg/mL)

Structure (SMILES): O=C(O)c1cn(C2CC2)c2cc(N3CCNCC3)c(F)cc2c1=O [CIPROFLOXACIN]
- Hemolysis [9]: 0%
- MIC (Staphylococcus aureus [2]): 2 µM (≈ 0.663 µg/mL)
- Membrane integrity (Staphylococcus aureus [10]): 102%

Structure (SMILES): COc1ccc(C(=O)/C=C/c2cc(-c3ccccc3C(F)(F)F)ccc2N2CCN(C)CC2)c(F)c1
- MIC (Enterococcus faecium [1]): 20 µM (≈ 9.97 µg/mL)
- MIC (Staphylococcus aureus [2]): 5 µM (≈ 2.49 µg/mL)
- MIC (Enterococcus faecium [3]): 10 µM (≈ 4.99 µg/mL)

Structure (SMILES): C=CC(C)(C)c1cc(/C=C/C(=O)c2ccc(O)cc2)c(OC)cc1O [LICOAGROCHACONE A]
- Hemolysis [9]: 100%
- MIC (Enterococcus faecium [1]): 75 µM (≈ 25.4 µg/mL)
- MIC (Staphylococcus aureus [2]): 40 µM (≈ 13.5 µg/mL)
- Membrane integrity (Staphylococcus aureus [10]): 0%
- MIC (Enterococcus faecium [3]): 40 µM (≈ 13.5 µg/mL)

Structure (SMILES): Cc1cc(C)cc(-c2ccc(OCCN(C)C)c(/C=C/C(=O)c3ccccc3OCCN(C)C)c2)c1
- MIC (Enterococcus faecium [1]): 10 µM (≈ 4.87 µg/mL)
- MIC (Staphylococcus aureus [2]): 10 µM (≈ 4.87 µg/mL)
- MIC (Escherichia coli [7]): 40 µM (≈ 19.5 µg/mL)
- MIC (Enterococcus faecium [3]): 10 µM (≈ 4.87 µg/mL)
